The source made the active and inactive calls. The rule behind the calls is not given here.

Consider five compounds from ChEMBL document CHEMBL4619796, “Discovery of 3-Quinazolin-4(3H)-on-3-yl-2,N-dimethylpropanamides as Orally Active and Selective PI3Kα Inhibitors” (ACS Med Chem Lett, 2020).

Data set [1] can be described thus: Oral bioavailability in BALB/c mouse at 10 mg/kg by HPLC analysis. In kind it is ADME, organism-based. As to conditions: in vivo.
Data set [2] has as its target Phosphatidylinositol 4,5-bisphosphate 3-kinase catalytic subunit alpha isoform (Homo sapiens, UniProt P42336). The data set can be described thus: Inhibition of PI3Kalpha (unknown origin) using PIP2:3PS peptide as substrate preincubated for 15 mins followed by ATP addition at Km concentration and further incubated for 150 mins by ADP-Glo assay. A general note: In ADP-Glo the light output rises with the ADP produced.

Data set [3] is described as follows: Dose normalized AUC (0 to last) in BALB/c mouse at 10 mg/kg, po by HPLC analysis. The class given is ADME, organism-based. As to conditions: in vivo.
The species named for data set [4] is Homo sapiens. Put plainly: Selectivity ratio of IC50 for PI3Kdelta (unknown origin) using PIP2:3PS peptide as substrate preincubated for 15 mins followed by ATP addition at Km concentration and further incubated for 120 mins by ADP-Glo assay to IC50 for PI3Kalpha (unknown origin) using PIP2:3PS peptide as substrate preincubated for 15 mins followed by ATP addition at Km concentration and further incubated for 150 mins by ADP-Glo assay.

Data set [5] relates to BT-474. The data set can be described thus: Antitumor activity against PI3KCA mutant human BT474 cells xenografted in BALB/c nude mouse assessed as tumor growth inhibition at 30 mg/kg, po administered once daily for 21 days by caliper method relative to control. In kind it is functional. Particulars: BT-474, po, 504 h, read-out: TGI. In a few lines: (§1)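 BT-474 (PIK3CA mutant human breast ductal carcinoma) subcutaneous xenografts in Balb/c nude mice. Oral dosing once daily for 21 days. Vehicle 0.5% MC + 0.2% Tween 80. Read-out is tumor growth inhibition.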
On the technique in general: Xenograft models place foreign cells or tissue in a host animal.

The species entered for data set [6] is Homo sapiens. The data set can be described thus: Selectivity ratio of IC50 for PI3Kgamma (unknown origin) using PIP2:3PS peptide as substrate preincubated for 15 mins followed by ATP addition at Km concentration and further incubated for 120 mins by ADP-Glo assay to IC50 for PI3Kalpha (unknown origin) using PIP2:3PS peptide as substrate preincubated for 15 mins followed by ATP addition at Km concentration and further incubated for 150 mins by ADP-Glo assay.

Data set [7] in a line: Cmax in BALB/c mouse at 10 mg/kg, po by HPLC analysis. The class given is ADME, organism-based. Also noted: dose 10 mg/kg, route oral. As to conditions: in vivo.
A short description of data set [8]: Clearance in BALB/c mouse at 1 mg/kg, […] by HPLC analysis. The class given is ADME, organism-based. Particulars: in vivo.
Data set [9] is filed under the species Homo sapiens. The data set can be described thus: Selectivity ratio of IC50 for PI3Kbeta (unknown origin) using PIP2:3PS peptide as substrate preincubated for 15 mins followed by ATP addition at Km concentration and further incubated for 120 mins by ADP-Glo assay to IC50 for PI3Kalpha (unknown origin) using PIP2:3PS peptide as substrate preincubated for 15 mins followed by ATP addition at Km concentration and further incubated for 150 mins by ADP-Glo assay.

Data set [10] is described as follows: Inhibition of PI3K in human MCF7 cells assessed as reduction in AKT phosphorylation at residue S473 incubated for 2 hrs followed by insulin addition by ELISA. The class given is cell-based. As to conditions: MCF7, 2 h.
Data set [11] concerns BT-474. Put plainly: Antitumor activity against PI3KCA mutant human BT474 cells xenografted in BALB/c nude mouse assessed as tumor growth inhibition at 10 to 20 mg/kg, po administered once daily for 21 days by caliper method. The class given is functional, organism-based. The method in brief: as §1
Data set [12] in a line: Toxicity in BALB/c nude mouse xenografted with PI3KCA mutant human BT474 cells at 30 mg/kg, po administered once daily. In kind it is organism-based, BT-474. As to conditions: in vivo. In a few lines:
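Balb/c nude mice bearing BT-474 subcutaneous xenografts. Oral dosing at 30 mg/kg once daily.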

Data set [13] deals with BT-474. The data set can be described thus: Antitumor activity against PI3KCA mutant human BT474 cells xenografted in BALB/c nude mouse assessed as tumor growth inhibition at 30 mg/kg, po administered once daily and measured after 30 days by caliper method relative to control. As to conditions: BT-474, po, 720 h, read-out: TGI. In kind it is functional.
Data set [14] relates to SK-OV-3. Put plainly: Antitumor activity against human SKOV3 cells xenografted in BALB/c nude mouse assessed as tumor growth inhibition at 10 to 100 mg/kg, po via gavage administered once daily and measured after 28 days by caliper method. The class given is functional, organism-based. In a few lines: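 SKOV-3 ovarian carcinoma subcutaneous xenografts in mice. Oral gavage once daily for 28 days at 10, 30 and 100 mg kg–1 day–1. Read-out is tumor growth inhibition.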

Sequence of Phosphatidylinositol 4,5-bisphosphate 3-kinase catalytic subunit alpha isoform (P42336 whole entry, canonical isoform): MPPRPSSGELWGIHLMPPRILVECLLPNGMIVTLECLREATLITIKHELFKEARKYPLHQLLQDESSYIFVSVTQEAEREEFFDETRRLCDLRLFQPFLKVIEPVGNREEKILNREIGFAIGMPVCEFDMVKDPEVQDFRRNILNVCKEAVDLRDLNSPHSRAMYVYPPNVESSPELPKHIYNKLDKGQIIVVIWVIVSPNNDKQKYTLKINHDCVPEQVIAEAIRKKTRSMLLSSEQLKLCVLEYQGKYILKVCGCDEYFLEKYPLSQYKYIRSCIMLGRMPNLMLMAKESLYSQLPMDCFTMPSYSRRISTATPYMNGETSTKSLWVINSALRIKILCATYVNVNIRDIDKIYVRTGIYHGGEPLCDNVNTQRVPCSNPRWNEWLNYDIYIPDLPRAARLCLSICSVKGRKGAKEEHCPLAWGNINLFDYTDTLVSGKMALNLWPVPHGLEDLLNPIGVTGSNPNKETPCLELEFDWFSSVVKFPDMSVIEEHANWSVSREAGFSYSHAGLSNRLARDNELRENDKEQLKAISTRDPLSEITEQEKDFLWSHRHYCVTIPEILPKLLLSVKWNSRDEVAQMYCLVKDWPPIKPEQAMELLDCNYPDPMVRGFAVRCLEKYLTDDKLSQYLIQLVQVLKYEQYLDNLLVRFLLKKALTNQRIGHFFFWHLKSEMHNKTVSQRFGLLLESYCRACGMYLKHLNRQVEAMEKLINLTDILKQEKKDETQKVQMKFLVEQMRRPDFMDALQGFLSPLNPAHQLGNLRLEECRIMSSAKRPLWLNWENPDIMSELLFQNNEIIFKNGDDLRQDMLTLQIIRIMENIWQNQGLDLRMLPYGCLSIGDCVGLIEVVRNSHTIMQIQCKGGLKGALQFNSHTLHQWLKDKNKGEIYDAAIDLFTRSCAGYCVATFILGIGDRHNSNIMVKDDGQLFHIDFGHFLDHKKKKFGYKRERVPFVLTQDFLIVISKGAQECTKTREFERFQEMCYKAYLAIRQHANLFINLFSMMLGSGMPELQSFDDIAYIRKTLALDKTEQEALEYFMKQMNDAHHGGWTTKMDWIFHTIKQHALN

What is called bioavailability is dose-corrected exposure relative to a reference, in per cent. Higher therefore signals much systemic uptake. What is called IC50 is the concentration that inhibits the measured activity by half. A word on the Cmax: it is the highest concentration seen after dosing. Broadly, the CL/F is clearance divided by bioavailability, as obtained after extravascular dosing. Compound `CNC(=O)[C@H](C)Cn1cnc2ccc(-c3cnc(OC)c(NS(=O)(=O)c4cccc(C(F)(F)F)c4)c3)cc2c1=O` came in with a bioavailability in data set [1] of 9%. Also, the figures for the IC50 in data set [2] and in [10] were 4.4 nM and 87.1 nM, respectively. This compound also registered an AUClast/dose in [3] of 2020 nM·h. Besides, the Ratio IC50 in [4] stood at 5.79; in data set [6] it was 10.4; in data set [9], 155. Also, in data set [5], the inhibition in vivo at 30 mg/kg worked out at 41.1%. In [7], this compound gave a Cmax of 24.7 µM. In [8], the CL/F amounted to 9 mL/min/kg.

Take `CNC(=O)[C@H](C)Cn1cnc2ccc(-c3cnc(OC)c(NS(=O)(=O)c4cccc(Cl)c4Cl)c3)cc2c1=O`: the TGI result in [11] was “inactive”. Also, the IC50 stood at 1.1 nM in [2] and 0.45 nM in data set [10]. This compound also returned an AUClast/dose in data set [3] of 5700 nM·h. For the same compound, the Ratio IC50 in [4] came to 11.6; in data set [6] it was 8.87; in data set [9], 175. Further, the Activity entry in data set [12] was “Toxic”. In data set [7], this compound showed a peak concentration (Cmax) of 24 µM.

Turning to `Cc1nc(NC(=O)N2CCC[C@H]2C(N)=O)sc1-c1ccnc(C(C)(C)C(F)(F)F)c1` [ALPELISIB], the inhibition in vivo at 30 mg/kg in data set [13] came out at 80.2%.

Consider `COc1ncc(-c2ccc3ncn(C[C@@H](C)C(N)=O)c(=O)c3c2)cc1NS(=O)(=O)c1ccc(F)cc1Cl`, for which the bioavailability in data set [1] was determined as 56.2%. Besides, the half-inhibitory concentration (IC50) in [2] turned out to be 2 nM; in data set [10], 17.1 nM. The AUClast/dose in data set [3] is on record as 1631 nM.hr/(mg/kg). Besides, the Ratio IC50 in data set [4] came to 5.03; in data set [6], 7.38; in [9] it was 83.2. Also, the TGI entry in data set [14] was “inactive”. In data set [7], the Cmax is 4.45 µM. Further, the CL/F in data set [8] is 9.8 mL/min/kg.

With `CNC(=O)[C@H](C)Cn1cnc2ccc(-c3cnc(OC)c(NS(=O)(=O)c4ccc(Cl)cc4Cl)c3)cc2c1=O`, the TGI entry in data set [11] was “inactive”. Besides, the concentration for half-maximal inhibition (IC50) amounted to 2.1 nM in [2] and 13.4 nM in data set [10]. The same compound gave an AUClast/dose in [3] of 6260 nM·h. In addition, the results for the Ratio IC50 in [4], in data set [6] and in data set [9] were 5.38, 10.8 and 131, respectively. In addition, in data set [12], the Activity entry is reported as “Toxic”. The concentration in data set [7] peaked (Cmax) at 37 µM.
